According to PMC7383777 (Pediatric Diabetes, 2020):
Like-named read-outs stand apart in the source and are kept apart here.

Format: in vivo, human
Details: for Glucose intervention needed, subjects: between 2 and 6 hours postdose
How it was run: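 Randomized crossover: single s.c. pen dose of test or comparator insulin (100 U/mL) at two visits 3–22 days apart. Subjects were hospitalised 12 h and fasted to 6 h. AEs were treatment-emergent if onset was ≤7 days postdose. Hypoglycaemia followed ADA/ISPAD definitions, confirmed by meter PG <56 mg/dL and counted up to the next insulin or 16 h. Glucose was given below 56 mg/dL or at investigator discretion.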

[1] = across the three age groups, 0.2 U/kg s.c. single dose

## insulin aspart [IAsp]
[1]
  Safety and tolerability: safe and well tolerated
  Serious AEs: No serious AEs were observed
  Severe hypoglycemic episodes: No severe hypoglycemic episodes were reported
adults, N = 15, 0.2 U/kg s.c. single dose
  Confirmed hypoglycemic episodes (PG below 56 mg/dL), number: three
adults
  Glucose intervention needed, subjects: three
All age groups
  Glucose intervention needed, subjects: seven
children
  Glucose intervention needed, subjects: three
